The term MIC denotes the smallest concentration in the dilution series that meets the test's criterion for growth inhibition. Read a low MIC as inhibition by little substance. For orientation: solubility means the concentration that dissolves in the medium under given conditions. Higher therefore signals a readily soluble substance.

Molecules are shown by their SMILES. Converted amounts (≈) assume the structure as drawn.

Consider twelve compounds from ChEMBL document CHEMBL3259614, “Design, synthesis, and structure-activity relationship studies of novel fused heterocycles-linked triazoles with good activity and water solubility” (J Med Chem, 2014).

The subject of data set [1] is Candida albicans. The experiment in a line: Antimicrobial activity against Candida albicans SC5314 after 24 hrs by serial dilution method. The note with it: SC5314, 24 h. Format: functional. In short, it runs like this: (§1)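 Broth serial dilution MIC in 96-well plates following NCCLS/CLSI methods. Compounds were dissolved in DMSO and serially diluted in growth medium, with incubation at 35 °C. […] C. parapsilosis 22019 served as the quality-control strain in each assay.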

Data set [2] concerns Candida albicans. The experiment in a line: Antimicrobial activity against Candida albicans Y0109 after 24 hrs by serial dilution method. It is filed as functional. The note with it: Y0109, 24 h. In short, it runs like this:
as §1

In the next data set the test system is Candida parapsilosis. The experiment in a line: Antimicrobial activity against Candida parapsilosis 22019 after 24 hrs by serial dilution method. It is filed as functional. The settings on record: Lodderomyces parapsilosis, 22019, 24 h. In short, it runs like this: as §1
In the next data set the test system is Cryptococcus neoformans. The experiment in a line: Antimicrobial activity against Cryptococcus neoformans 32609 after 72 hrs by serial dilution method. It is filed as functional. The note with it: Cryptococcus neoformans, 32609, 72 h. In short, it runs like this: as §1
A further data set has as its system Nakaseomyces glabratus. In words: Antimicrobial activity against Candida glabrata 537 after 24 hrs by serial dilution method. It is filed as functional. The settings on record: Nakaseomyces glabratus, 537, 24 h. In short, it runs like this:
as §1

The next data set deals with Aspergillus fumigatus. In words: Antimicrobial activity against Aspergillus fumigatus 7544 after 48 hrs by serial dilution method. It is filed as functional. The settings on record: Aspergillus fumigatus, 7544, 48 h. In short, it runs like this: as §1
Data set [3] can be described thus: Aqueous solubility of the compound in phosphate buffer at pH 7.4. It is filed as physicochemical. In short, it runs like this: (§2)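 Excess solid was stirred for 3 h in pH 1.2 hydrochloric acid or pH 7.4 phosphate buffer, then filtered through 0.45 μm. Absorbance at the UV maximum was compared with a methanol standard, C′ = A′C/A, with values reported in mg/mL. Determined at 30 °C; mean ± SD, n = 3.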

In data set [4] the test system is Candida albicans. In words: Antimicrobial activity against fluconazole-resistant Candida albicans 100 after 24 hrs by serial dilution method. It is filed as functional. The settings on record: Candida albicans, 100, 24 h. In short, it runs like this:
(§3)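 Broth serial-dilution MIC in 96-well plates following NCCLS guidance. Compounds were dissolved in DMSO and serially diluted in growth medium. Clinical isolates came from a hospital collection. […] C. parapsilosis ATCC 22019 served as the quality-control strain in each assay.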

The test system of data set [5] is Candida albicans. The experiment in a line: Antimicrobial activity against fluconazole-resistant Candida albicans 103 after 24 hrs by serial dilution method. The note with it: Candida albicans, 103, 24 h. It is filed as functional. In short, it runs like this:
as §3

Data set [6] deals with Candida albicans. The experiment in a line: Antimicrobial activity against fluconazole-resistant Candida albicans J18 after 24 hrs by serial dilution method. It is filed as functional. The note with it: J18, 24 h. In short, it runs like this:
as §3

For data set [7], the system named is Candida albicans. In words: Antimicrobial activity against fluconazole-resistant Candida albicans J28 after 24 hrs by serial dilution method. It is filed as functional. The note with it: J28, 24 h. In short, it runs like this:
as §3

Data set [8] relates to Candida albicans. In words: Antimicrobial activity against fluconazole-resistant Candida albicans J38 after 24 hrs by serial dilution method. It is filed as functional. The settings on record: J38, 24 h. In short, it runs like this: as §3
The nature of data set [9]: Aqueous solubility of the compound in hydrochloric acid solution at pH 1.2. Format: physicochemical. In short, it runs like this:
as §2

As for `C[C@@H](N1CCc2cc(-c3cncnc3)sc2C1)[C@](O)(Cn1cncn1)c1ccc(F)cc1F`, the minimal inhibitory concentration (MIC) is 0.5 µg/mL (≈ 1.07 µM) with Candida albicans [1]; 0.25 µg/mL (≈ 0.534 µM) against Candida albicans [2]; 0.5 µg/mL (≈ 1.07 µM) against Candida parapsilosis; 0.5 µg/mL (≈ 1.07 µM) in the data set with Cryptococcus neoformans; 1 µg/mL (≈ 2.13 µM) in the data set with Nakaseomyces glabratus; 16 µg/mL (≈ 34.1 µM) against Aspergillus fumigatus.

With `C[C@@H](N1CCc2cc(-c3ccc(C#N)nc3)sc2C1)[C@](O)(Cn1cncn1)c1ccc(F)cc1F`, the MIC against Candida albicans [1] is 2 µg/mL (≈ 4.06 µM); in the data set with Candida albicans [2], 4 µg/mL (≈ 8.12 µM); with Candida parapsilosis, 4 µg/mL (≈ 8.12 µM); in the data set with Cryptococcus neoformans, 4 µg/mL (≈ 8.12 µM); with Nakaseomyces glabratus, 4 µg/mL (≈ 8.12 µM); with Aspergillus fumigatus, 32 µg/mL (≈ 65 µM).

For `C[C@@H](N1CCc2nc(-c3cncnc3)sc2C1)[C@](O)(Cn1cncn1)c1ccc(F)cc1F.Cl`, the concentration in solution in [3] (solubility) was 14800 µg/mL.

Take `CS(=O)(=O)O.C[C@@H](N1CCc2nc(-c3cncnc3)sc2C1)[C@](O)(Cn1cncn1)c1ccc(F)cc1F`: the concentration in solution in data set [3] (solubility) came to 12000 µg/mL.

Compound `C[C@@H](N1CCc2nc(-c3cncnc3)sc2C1)[C@](O)(Cn1cncn1)c1ccc(F)cc1F.Cc1ccc(S(=O)(=O)O)cc1` yielded a solubility in [3] of 5800 µg/mL.

In [3], `C[C@@H](N1CCc2nc(-c3cncnc3)sc2C1)[C@](O)(Cn1cncn1)c1ccc(F)cc1F.O=S(=O)(O)O` showed a solubility of 108000 µg/mL.

Compound `Br.C[C@@H](N1CCc2nc(-c3cncnc3)sc2C1)[C@](O)(Cn1cncn1)c1ccc(F)cc1F` came in with a solubility in [3] of 12100 µg/mL.

As to `C[C@@H](N1CCc2nc(-c3cncnc3)sc2C1)[C@](O)(Cn1cncn1)c1ccc(F)cc1F.O=P(O)(O)O`, in [3], the concentration in solution (solubility) came to 8330 µg/mL.

For the compound `C[C@@H](n1cnc2cc(Cl)ccc2c1=O)[C@](O)(Cn1cncn1)c1ccc(F)cc1F` [ALBACONAZOLE], the MIC against Candida albicans [1] was 0.0078 µg/mL (≈ 0.0181 µM); in the data set with Candida albicans [2] it was at most 0.0312 µg/mL; with Candida parapsilosis it was 0.0156 µg/mL (≈ 0.0361 µM); in the data set on Cryptococcus neoformans, at most 0.0312 µg/mL; in the data set with Nakaseomyces glabratus, at most 0.0312 µg/mL; against Aspergillus fumigatus it was 0.5 µg/mL (≈ 1.16 µM). Besides, the minimal inhibitory concentration (MIC) was 8 µg/mL (≈ 18.5 µM) against Candida albicans [4]; 4 µg/mL (≈ 9.26 µM) with Candida albicans [5]; over 16 µg/mL against Candida albicans [6]; at most 0.0312 µg/mL in the data set on Candida albicans [7]; at most 0.0312 µg/mL against Candida albicans [8]. Further, the concentration in solution in [9] (solubility) was 1 µg/mL (≈ 2.32 µM).

Turning to `C[C@@H]1[C@H](O)[C@@H](C)/C=C/C=C/C=C/C=C/C=C/C=C/C=C/[C@H](O[C@@H]2O[C@H](C)[C@@H](O)[C@H](N)[C@@H]2O)C[C@@H]2O[C@](O)(C[C@@H](O)C[C@@H](O)[C@H](O)CC[C@@H](O)C[C@@H](O)CC(=O)O[C@H]1C)C[C@H](O)[C@H]2C(=O)O` [AMPHOTERICIN B], the MIC against Candida albicans [1] was determined as 1 µg/mL (≈ 1.08 µM); in the data set with Candida albicans [2] it was 1 µg/mL (≈ 1.08 µM); against Candida parapsilosis, 0.5 µg/mL (≈ 0.541 µM); against Cryptococcus neoformans, 1 µg/mL (≈ 1.08 µM); against Nakaseomyces glabratus, 0.5 µg/mL (≈ 0.541 µM); against Aspergillus fumigatus, 4 µg/mL (≈ 4.33 µM).

For the compound `C[C@@H](c1nc(-c2ccc(C#N)cc2)cs1)[C@](O)(Cn1cncn1)c1ccc(F)cc1F` [RAVUCONAZOLE], the MIC in the data set on Candida albicans [1] is 0.0625 µg/mL (≈ 0.143 µM); in the data set on Candida albicans [2], 0.0625 µg/mL (≈ 0.143 µM); against Candida parapsilosis, 0.125 µg/mL (≈ 0.286 µM); against Cryptococcus neoformans it was at most 0.0625 µg/mL; in the data set with Nakaseomyces glabratus it was at most 0.125 µg/mL; against Aspergillus fumigatus it was 1 µg/mL (≈ 2.29 µM). For the same compound, the concentration in solution in data set [9] (solubility) was 3 µg/mL (≈ 6.86 µM).

Regarding `C[C@@H](c1ncncc1F)[C@](O)(Cn1cncn1)c1ccc(F)cc1F` [VORICONAZOLE], the MIC against Candida albicans [1] was at most 0.0625 µg/mL; with Candida albicans [2], 0.0625 µg/mL (≈ 0.179 µM); with Candida parapsilosis, 0.125 µg/mL (≈ 0.358 µM); in the data set with Cryptococcus neoformans it was 0.0625 µg/mL (≈ 0.179 µM); in the data set with Nakaseomyces glabratus, at most 0.125 µg/mL; with Aspergillus fumigatus it was 2 µg/mL (≈ 5.73 µM). In addition, the minimal inhibitory concentration (MIC) against Candida albicans [4] was over 16 µg/mL; in the data set on Candida albicans [5], over 16 µg/mL; with Candida albicans [6], over 16 µg/mL; against Candida albicans [7], 0.0625 µg/mL (≈ 0.179 µM); against Candida albicans [8] it was 0.0625 µg/mL (≈ 0.179 µM). Also, the solubility was 1260 µg/mL (≈ 3620 µM) in data set [9] and 682 µg/mL (≈ 1950 µM) in [3].
